In ChEMBL document CHEMBL4382192, “Discovery of a potent dual ALK and EGFR T790M inhibitor” (Eur J Med Chem, 2017):

What was measured:
[1] = target: Mitogen-activated protein kinase kinase kinase 11 (Homo sapiens) (UniProt Q16584); assay: Binding affinity to wild-type human partial length MLK3 (I77 to W399 residues) expressed in bacterial expression system assessed as residual binding level at 1 uM by Kinomescan method relative to control
[2] = Cmax in mouse at 2 mg/kg, iv; type: ADME, organism-based; parameters: dose 2 mg/kg, route intravenous; conditions: in vivo
[3] = target: Serine/threonine-protein kinase STK11 (Homo sapiens) (UniProt Q15831); assay: Binding affinity to wild-type human full length LKB1 (M1 to Q433 residues) expressed in bacterial expression system assessed as residual binding level at 1 uM by Kinomescan method relative to control
Sequence of Serine/threonine-protein kinase STK11 (Homo sapiens) (Q15831 whole entry, the tested form may be a part): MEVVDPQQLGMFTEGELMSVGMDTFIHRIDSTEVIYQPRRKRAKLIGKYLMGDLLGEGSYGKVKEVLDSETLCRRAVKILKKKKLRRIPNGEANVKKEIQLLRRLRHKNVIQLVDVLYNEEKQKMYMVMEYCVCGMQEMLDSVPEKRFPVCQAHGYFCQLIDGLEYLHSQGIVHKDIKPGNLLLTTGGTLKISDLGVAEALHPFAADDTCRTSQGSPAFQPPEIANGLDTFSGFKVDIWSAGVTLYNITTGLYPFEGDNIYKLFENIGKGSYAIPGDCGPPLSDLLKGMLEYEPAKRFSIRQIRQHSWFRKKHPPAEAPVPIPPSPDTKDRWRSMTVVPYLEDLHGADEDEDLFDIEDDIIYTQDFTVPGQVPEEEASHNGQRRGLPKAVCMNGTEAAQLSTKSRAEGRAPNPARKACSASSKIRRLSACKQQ
How it was run: (§1)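 Single-point kinome-wide KINOMEscan binding panel, test compound at 1 μM, run by the provider's standard protocol.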

[4] = target: NT-3 growth factor receptor (Homo sapiens) (UniProt Q16288); assay: Binding affinity to wild-type human partial length TRKC (Q531 to G825 residues) expressed in mammalian expression system assessed as residual binding level at 1 uM by Kinomescan method relative to control
[5] = target: Ribosomal protein S6 kinase alpha-5 (Homo sapiens) (UniProt O75582); assay: Binding affinity to wild-type human partial length N-terminal RPS6KA5 kinase domain 1 expressed in bacterial expression system assessed as residual binding level at 1 uM by Kinomescan method relative to control
Sequence of Ribosomal protein S6 kinase alpha-5 (Homo sapiens) (O75582 whole entry, looked up, the tested form may be a part): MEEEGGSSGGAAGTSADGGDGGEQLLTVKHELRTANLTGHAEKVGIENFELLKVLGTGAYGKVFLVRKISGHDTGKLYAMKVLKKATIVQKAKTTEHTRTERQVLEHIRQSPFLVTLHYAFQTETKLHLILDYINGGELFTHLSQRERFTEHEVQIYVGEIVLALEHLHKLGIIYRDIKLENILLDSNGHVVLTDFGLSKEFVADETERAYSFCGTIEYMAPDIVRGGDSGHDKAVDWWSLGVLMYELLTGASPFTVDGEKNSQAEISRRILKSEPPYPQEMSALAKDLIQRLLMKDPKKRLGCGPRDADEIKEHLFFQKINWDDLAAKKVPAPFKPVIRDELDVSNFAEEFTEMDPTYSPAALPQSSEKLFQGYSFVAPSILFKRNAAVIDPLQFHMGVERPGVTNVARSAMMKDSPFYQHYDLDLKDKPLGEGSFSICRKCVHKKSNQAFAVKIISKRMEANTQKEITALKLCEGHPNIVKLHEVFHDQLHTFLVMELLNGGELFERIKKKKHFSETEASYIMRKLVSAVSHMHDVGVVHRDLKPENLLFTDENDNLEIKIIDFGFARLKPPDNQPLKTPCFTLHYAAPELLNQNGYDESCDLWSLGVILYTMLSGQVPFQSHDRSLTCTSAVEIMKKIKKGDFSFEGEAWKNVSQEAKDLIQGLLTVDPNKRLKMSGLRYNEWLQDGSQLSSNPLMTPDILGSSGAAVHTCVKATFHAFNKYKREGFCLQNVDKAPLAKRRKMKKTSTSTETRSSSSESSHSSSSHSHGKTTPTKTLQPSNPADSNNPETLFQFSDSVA

[6] = target: Phosphatidylinositol 3-kinase C2 domain-containing subunit gamma (Homo sapiens) (UniProt O75747); assay: Binding affinity to wild-type human partial length PIK3C2G (M1 to I1446 residues) expressed in mammalian expression system assessed as residual binding level at 1 uM by Kinomescan method relative to control
Sequence of Phosphatidylinositol 3-kinase C2 domain-containing subunit gamma (Homo sapiens) (O75747 whole entry, the tested form may be a part): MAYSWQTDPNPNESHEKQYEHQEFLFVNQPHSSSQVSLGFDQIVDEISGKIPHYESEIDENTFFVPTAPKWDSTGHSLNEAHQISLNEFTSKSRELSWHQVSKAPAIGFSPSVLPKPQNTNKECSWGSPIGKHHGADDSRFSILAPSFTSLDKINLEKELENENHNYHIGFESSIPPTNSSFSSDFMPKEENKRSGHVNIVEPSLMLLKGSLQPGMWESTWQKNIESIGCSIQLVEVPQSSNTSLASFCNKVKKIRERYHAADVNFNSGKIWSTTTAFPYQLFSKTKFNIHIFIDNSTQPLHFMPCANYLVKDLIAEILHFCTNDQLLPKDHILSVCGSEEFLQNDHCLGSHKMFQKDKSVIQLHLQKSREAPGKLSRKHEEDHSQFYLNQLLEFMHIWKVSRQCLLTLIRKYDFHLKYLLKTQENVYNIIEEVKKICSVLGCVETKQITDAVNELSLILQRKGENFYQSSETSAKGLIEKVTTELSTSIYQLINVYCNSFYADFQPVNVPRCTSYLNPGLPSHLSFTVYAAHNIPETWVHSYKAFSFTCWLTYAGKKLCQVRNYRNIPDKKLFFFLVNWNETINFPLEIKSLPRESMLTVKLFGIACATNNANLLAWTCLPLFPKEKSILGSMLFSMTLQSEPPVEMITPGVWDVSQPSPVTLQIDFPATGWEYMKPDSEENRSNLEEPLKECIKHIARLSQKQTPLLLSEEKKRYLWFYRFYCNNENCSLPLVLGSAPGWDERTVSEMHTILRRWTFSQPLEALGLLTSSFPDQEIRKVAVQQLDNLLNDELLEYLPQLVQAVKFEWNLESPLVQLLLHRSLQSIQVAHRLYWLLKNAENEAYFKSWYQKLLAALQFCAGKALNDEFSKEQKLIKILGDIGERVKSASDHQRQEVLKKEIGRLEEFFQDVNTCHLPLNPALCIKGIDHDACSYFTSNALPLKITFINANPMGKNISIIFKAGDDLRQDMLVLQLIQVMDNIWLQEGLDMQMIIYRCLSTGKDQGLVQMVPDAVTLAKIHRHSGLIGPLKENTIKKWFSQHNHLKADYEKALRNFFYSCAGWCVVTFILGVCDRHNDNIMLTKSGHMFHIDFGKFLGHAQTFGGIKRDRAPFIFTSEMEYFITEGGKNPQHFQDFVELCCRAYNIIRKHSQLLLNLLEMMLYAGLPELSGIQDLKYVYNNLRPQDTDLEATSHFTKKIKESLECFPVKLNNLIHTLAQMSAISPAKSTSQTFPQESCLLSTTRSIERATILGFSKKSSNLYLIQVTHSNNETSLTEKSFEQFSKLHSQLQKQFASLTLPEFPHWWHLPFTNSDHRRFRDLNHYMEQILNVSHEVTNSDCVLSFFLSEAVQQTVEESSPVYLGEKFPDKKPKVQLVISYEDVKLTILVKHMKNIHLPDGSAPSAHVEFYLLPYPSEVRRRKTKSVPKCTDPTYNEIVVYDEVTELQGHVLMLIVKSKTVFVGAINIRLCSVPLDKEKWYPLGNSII

[7] = target: ALK tyrosine kinase receptor (Homo sapiens, UniProt Q9UM73); assay: Binding affinity to wild-type human partial length ALK (I1088 to E1409 residues) expressed in mammalian expression system assessed as residual binding level at 1 uM by Kinomescan method relative to control
[8] = target: Cyclin-dependent kinase 3 (Homo sapiens) (UniProt Q00526); assay: Binding affinity to wild-type human full length CDK3 (M1 to H305 residues) expressed in bacterial expression system assessed as residual binding level at 1 uM by Kinomescan method relative to control
[9] = target: Mitogen-activated protein kinase 3 (Homo sapiens) (UniProt P27361); assay: Binding affinity to wild-type human full length ERK1 (M1 to P379 residues) expressed in bacterial expression system assessed as residual binding level at 1 uM by Kinomescan method relative to control; how it was run: as §1
Sequence of Mitogen-activated protein kinase 3 (Homo sapiens) (P27361 whole entry, the tested form may be a part): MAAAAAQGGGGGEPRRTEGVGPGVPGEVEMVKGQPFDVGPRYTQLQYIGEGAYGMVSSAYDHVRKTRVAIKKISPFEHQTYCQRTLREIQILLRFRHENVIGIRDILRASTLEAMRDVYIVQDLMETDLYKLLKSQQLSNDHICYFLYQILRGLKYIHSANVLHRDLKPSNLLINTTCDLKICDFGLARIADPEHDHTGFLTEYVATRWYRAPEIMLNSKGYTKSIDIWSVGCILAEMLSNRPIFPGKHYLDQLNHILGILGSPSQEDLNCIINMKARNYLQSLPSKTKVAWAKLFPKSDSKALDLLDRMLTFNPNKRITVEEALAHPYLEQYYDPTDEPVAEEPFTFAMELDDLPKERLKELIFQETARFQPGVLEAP

[10] = target: Bone morphogenetic protein receptor type-2 (Homo sapiens) (UniProt Q13873); assay: Binding affinity to wild-type human partial length BMPR2 (R179 to Q526 residues) expressed in mammalian expression system assessed as residual binding level at 1 uM by Kinomescan method relative to control
[11] = target: Mitogen-activated protein kinase kinase kinase kinase 1 (Homo sapiens) (UniProt Q92918); assay: Binding affinity to wild-type human full length HPK1 (M1 to R799 residues) expressed in bacterial expression system assessed as residual binding level at 1 uM by Kinomescan method relative to control
[12] = target: Tyrosine-protein kinase JAK3 (Homo sapiens) (UniProt P52333); assay: Binding affinity to wild-type human partial length JAK3 JH1 catalytic domain (I781 to S1124 residues) expressed in mammalian expression system assessed as residual binding level at 1 uM by Kinomescan method relative to control
Sequence of Tyrosine-protein kinase JAK3 (Homo sapiens) (P52333 whole entry, the tested form may be a part): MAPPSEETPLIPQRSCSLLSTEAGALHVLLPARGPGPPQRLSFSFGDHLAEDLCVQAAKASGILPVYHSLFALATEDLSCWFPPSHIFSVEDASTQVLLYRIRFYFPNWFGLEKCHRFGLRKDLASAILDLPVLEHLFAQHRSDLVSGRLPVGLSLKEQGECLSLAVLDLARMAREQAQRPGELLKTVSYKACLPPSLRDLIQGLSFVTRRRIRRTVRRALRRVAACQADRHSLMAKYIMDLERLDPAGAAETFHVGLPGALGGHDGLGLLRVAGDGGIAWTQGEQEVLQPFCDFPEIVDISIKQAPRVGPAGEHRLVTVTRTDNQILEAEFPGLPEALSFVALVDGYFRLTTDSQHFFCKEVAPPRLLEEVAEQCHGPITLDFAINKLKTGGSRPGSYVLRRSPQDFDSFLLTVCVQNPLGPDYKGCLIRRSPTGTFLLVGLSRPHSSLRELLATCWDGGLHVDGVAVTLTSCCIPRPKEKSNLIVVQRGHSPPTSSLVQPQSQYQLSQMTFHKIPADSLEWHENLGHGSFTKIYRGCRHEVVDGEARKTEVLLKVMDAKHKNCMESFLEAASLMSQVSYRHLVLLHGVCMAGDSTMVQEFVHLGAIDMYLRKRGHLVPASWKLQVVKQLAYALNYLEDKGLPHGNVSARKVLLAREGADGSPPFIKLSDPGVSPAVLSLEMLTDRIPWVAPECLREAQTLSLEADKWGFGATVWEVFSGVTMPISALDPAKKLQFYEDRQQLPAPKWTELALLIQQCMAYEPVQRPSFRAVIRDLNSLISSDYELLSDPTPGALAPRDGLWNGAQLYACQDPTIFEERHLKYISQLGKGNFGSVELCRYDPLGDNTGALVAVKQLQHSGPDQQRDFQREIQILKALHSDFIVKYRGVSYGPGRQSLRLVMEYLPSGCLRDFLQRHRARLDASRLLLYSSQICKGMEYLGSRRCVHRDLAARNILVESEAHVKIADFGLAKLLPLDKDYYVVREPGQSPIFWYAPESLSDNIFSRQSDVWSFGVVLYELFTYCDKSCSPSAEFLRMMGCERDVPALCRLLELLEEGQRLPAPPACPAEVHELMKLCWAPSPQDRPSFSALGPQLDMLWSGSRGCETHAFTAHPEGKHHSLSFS

[13] = target: Serine/threonine-protein kinase BRSK1 (Homo sapiens) (UniProt Q8TDC3); assay: Binding affinity to wild-type human partial length BRSK1 (M1 to E754 residues) expressed in bacterial expression system assessed as residual binding level at 1 uM by Kinomescan method relative to control
[14] = target: Serine/threonine-protein kinase LATS2 (Homo sapiens) (UniProt Q9NRM7); assay: Binding affinity to wild-type human partial length LATS2 (Q641 to V1088 residues) expressed in mammalian expression system assessed as residual binding level at 1 uM by Kinomescan method relative to control
[15] = target: Serine/threonine-protein kinase DCLK1 (Homo sapiens) (UniProt O15075); assay: Binding affinity to wild-type human partial length DCAMKL1 (L270 to A662 residues) expressed in mammalian expression system assessed as residual binding level at 1 uM by Kinomescan method relative to control
Sequence of Serine/threonine-protein kinase DCLK1 (Homo sapiens) (O15075 whole entry, the tested form may be a part): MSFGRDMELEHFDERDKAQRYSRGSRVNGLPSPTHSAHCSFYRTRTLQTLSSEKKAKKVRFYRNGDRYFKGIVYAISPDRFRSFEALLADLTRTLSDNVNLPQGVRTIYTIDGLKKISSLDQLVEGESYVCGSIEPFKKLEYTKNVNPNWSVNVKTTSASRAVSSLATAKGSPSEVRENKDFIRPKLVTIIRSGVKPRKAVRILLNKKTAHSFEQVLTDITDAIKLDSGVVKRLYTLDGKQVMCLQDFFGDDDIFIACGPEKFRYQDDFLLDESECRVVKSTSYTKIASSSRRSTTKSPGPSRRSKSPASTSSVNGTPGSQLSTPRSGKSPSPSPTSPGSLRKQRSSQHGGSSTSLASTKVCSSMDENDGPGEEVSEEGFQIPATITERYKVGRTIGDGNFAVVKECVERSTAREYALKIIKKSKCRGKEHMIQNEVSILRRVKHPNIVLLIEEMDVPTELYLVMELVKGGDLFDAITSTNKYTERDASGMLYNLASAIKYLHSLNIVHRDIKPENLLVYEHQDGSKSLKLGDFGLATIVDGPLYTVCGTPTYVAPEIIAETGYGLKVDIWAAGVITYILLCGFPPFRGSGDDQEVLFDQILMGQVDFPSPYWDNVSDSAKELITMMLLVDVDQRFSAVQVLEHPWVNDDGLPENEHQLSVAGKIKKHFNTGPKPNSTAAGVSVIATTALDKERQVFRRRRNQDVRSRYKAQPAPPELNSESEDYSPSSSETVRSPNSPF

[16] = target: Serine/threonine-protein kinase WNK3 (Homo sapiens) (UniProt Q9BYP7); assay: Binding affinity to wild-type human partial length WNK3 (M1 to D434 residues) expressed in mammalian expression system assessed as residual binding level at 1 uM by Kinomescan method relative to control
[17] = target: Receptor-type tyrosine-protein kinase FLT3 (Homo sapiens) (UniProt P36888); assay: Binding affinity to wild-type human partial length autoinhibited FLT3 (H564 to Y969 residues) expressed in mammalian expression system assessed as residual binding level at 1 uM by Kinomescan method relative to control
[18] = target: Calcium/calmodulin-dependent protein kinase type 1D (Homo sapiens) (UniProt Q8IU85); assay: Binding affinity to wild-type human partial length CAMK1D (M1 to K299 residues) expressed in bacterial expression system assessed as residual binding level at 1 uM by Kinomescan method relative to control
[19] = target: Serine/threonine-protein kinase Nek10 (Homo sapiens) (UniProt Q6ZWH5); assay: Binding affinity to wild-type human partial length NEK10 (L488 to R809 residues) expressed in mammalian expression system assessed as residual binding level at 1 uM by Kinomescan method relative to control
[20] = target: Cyclin-dependent kinase-like 3 (Homo sapiens) (UniProt Q8IVW4); assay: Binding affinity to wild-type human partial length CDKL3 (M1 to D327 residues) expressed in bacterial expression system assessed as residual binding level at 1 uM by Kinomescan method relative to control
[21] = target: Serine/threonine-protein kinase LATS1 (Homo sapiens) (UniProt O95835); assay: Binding affinity to wild-type human partial length LATS1 (Q678 to V1130 residues) expressed in bacterial expression system assessed as residual binding level at 1 uM by Kinomescan method relative to control
[22] = target: Calcium/calmodulin-dependent protein kinase type II subunit beta (Homo sapiens) (UniProt Q13554); assay: Binding affinity to wild-type human partial length CAMK2B (M1 to Q380 residues) expressed in bacterial expression system assessed as residual binding level at 1 uM by Kinomescan method relative to control
[23] = target: Ephrin type-B receptor 2 (Homo sapiens) (UniProt P29323); assay: Binding affinity to wild-type human partial length EPHB2 (I597 to L902 residues) expressed in bacterial expression system assessed as residual binding level at 1 uM by Kinomescan method relative to control
[24] = target: Mitogen-activated protein kinase 9 (Homo sapiens) (UniProt P45984); assay: Binding affinity to wild-type human full length JNK2 (M1 to Q382 residues) expressed in mammalian expression system assessed as residual binding level at 1 uM by Kinomescan method relative to control; how it was run: as §1
[25] = target: Serine/threonine-protein kinase WNK4 (Homo sapiens) (UniProt Q96J92); assay: Binding affinity to wild-type human partial length WNK4 (A31 to D461 residues) expressed in mammalian expression system assessed as residual binding level at 1 uM by Kinomescan method relative to control

C=CC(=O)Nc1cc(Nc2ncc(Cl)c(Nc3ccccc3S(=O)(=O)C(C)C)n2)c(OC)cc1N(C)CCN(C)C
Activity [1]: 82% | Cmax [2]: 882 ng/mL | Activity [3]: 88% | Activity [4]: 85% | Activity [5]: 85% | Activity [6]: 69% | Activity [7]: 0% | Activity [8]: 94% | Activity [9]: 77% | Activity [10]: 95% | Activity [11]: 15% | Activity [12]: 0% | Activity [13]: 49% | Activity [14]: 74% | Activity [15]: 14% | Activity [16]: 100% | Activity [17]: 85% | Activity [18]: 9.9% | Activity [19]: 28% | Activity [20]: 66% | Activity [21]: 82% | Activity [22]: 48% | Activity [23]: 61% | Activity [24]: 68% | Activity [25]: 94%
